The record followed here is ChEMBL document CHEMBL1949585, “Design, synthesis and evaluation of telomerase inhibitory, hTERT repressing, and anti-proliferation activities of symmetrical 1,8-disubstituted amidoanthraquinones” (Eur J Med Chem, 2012).

pIC50: −log10 of the molar value. The source made the active and inactive calls. The rule behind the calls is not given here.

Experiment [1] in a line: (§1) Inhibition of human telomerase in H1299 cell lysate compound incubated for 5 mins prior to telomerase extension by PCR-based telomeric repeat amplification protocol assay. Format: cell-free. The method in brief: (§2)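 TRAP assay on telomerase-active H1299 cell extracts, with RNase A-treated extract as the negative control. Compound was preincubated with extract for 5 min at room temperature before the telomerase extension and PCR amplification. The initial screen used 10 µM, and IC50 came from a dose series.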

Experiment [2] deals with H1299. The description is as §1. Format: cell-free. In a few lines:
as §2

A short description of experiment [3]: Cytotoxicity against human H1299 cells assessed as cell growth at 10 uM after 48 hrs by MTT assay. Format: functional. The note with it: NCI-H1299, 48 h, read-out: Activity. The method in brief: (§3)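 H1299 non-small lung cancer cells were grown in RPMI 1640 with 10% FBS and penicillin/streptomycin at 37 °C in 5% CO2. About 2×10³ cells were seeded per well and held 24 h, then washed with PBS and given fresh medium. Compound, freshly dissolved in DMSO and diluted in complete medium, was added for 48 h. MTT was read at 550 nm after SDS/DMF lysis at 37 °C for 16 h. Values are from three experiments, untreated = 100%, ±SD.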
(In general: Tetrazolium assays rely on reduction of a dye to a coloured formazan, in cell work by metabolically active cells.)

Experiment [4] is described as follows: Cytotoxicity against human H1299 cells assessed as cell growth at 100 uM after 48 hrs by MTT assay. Particulars: NCI-H1299, 48 h, read-out: Activity. Format: functional. In a few lines: as §3
Experiment [5] can be described thus: Inhibition of human TERT expression in H1299 cells at 1 uM after 24 hrs by secreted alkaline phosphatase reporter gene assay relative to control; values are per cent of control. The note with it: NCI-H1299. Background: In a reporter assay the amount or activity of a reporter protein is the signal.
Experiment [6] concerns H1299. As to the kind of experiment: Inhibition of human telomerase in H1299 cell lysate at 10 uM by PCR-based telomeric repeat amplification protocol assay. Format: cell-free. In a few lines:
as §2

Experiment [7] in a line: Cytotoxicity against human H1299 cells assessed as cell growth at 1 uM after 48 hrs by MTT assay. Format: functional. Particulars: NCI-H1299, 48 h, read-out: Activity. The method in brief: as §3
The nature of experiment [8]: Inhibition of human TERT expression in H1299 cells at 10 uM after 24 hrs by secreted alkaline phosphatase reporter gene assay relative to control; values are per cent of control. The note with it: NCI-H1299.
Experiment [9] deals with H1299. As to the kind of experiment: Inhibition of human telomerase in H1299 cell lysate compound incubated post-telomerase extension by PCR-based telomeric repeat amplification protocol assay. Format: cell-free. In a few lines:
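Modified TRAP assay (TRAP-M) to test for interference with Taq polymerase. Compound was added to H1299 extract reactions right after the telomerase extension step and before PCR amplification.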

Experiment [10] in a line: Inhibition of human TERT expression in H1299 cells at 100 uM after 24 hrs by secreted alkaline phosphatase reporter gene assay relative to control; values are per cent of control. Particulars: NCI-H1299.

`CC(C)NCCC(=O)Nc1cccc2c1C(=O)c1c(NC(=O)CCNC(C)C)cccc1C2=O`: the pIC50 (as a rule, the IC50 on a negative log10 scale, so that one unit is a factor of ten) in [1] was 5.52. For the same molecule, the inhibition result in the experiment on H1299 [2] and in the experiment with H1299 [9] was “Dose-dependent effect” throughout. Moreover, the growth at 10 µM in experiment [3] was found to be 29%. Moreover, in [4], the growth at 100 µM stood at 14%. Moreover, the level, % of control in experiment [5] is 106%; in experiment [8], 16%; in experiment [10] it was 0%. For the same molecule, the inhibition result in the experiment on H1299 [6] is “Active”. Further, the growth at 1 µM in experiment [7] came out at 101%.

Take `CN(C)CCCCNCCC(=O)Nc1cccc2c1C(=O)c1c(NC(=O)CCNCCCCN(C)C)cccc1C2=O`: the pIC50 in experiment [1] is 5.22. For the same molecule, the inhibition result with H1299 [2] and with H1299 [9] was “Dose-dependent effect” each time. For the same molecule, in experiment [3], the growth at 10 µM amounted to 74%. The growth at 100 µM in experiment [4] was determined as 7%. Also, the level, % of control in experiment [5] is 121%; in [8], 97%; in [10], 4%. Further, the inhibition result in the experiment on H1299 [6] is “Active”. For the same molecule, in [7], the growth at 1 µM amounted to 98%.

In the case of `CCN(C)CCC(=O)Nc1cccc2c1C(=O)c1c(NC(=O)CCN(C)CC)cccc1C2=O`, the growth at 10 µM in [3] was found to be 23%. Moreover, the growth at 100 µM in experiment [4] is 12%. Also, the level, % of control in [5] was 110%; in [8], 19%; in experiment [10], 0%. Moreover, the growth at 1 µM in experiment [7] is 96%.

Turning to `O=C(CCNCc1cc(F)cc(F)c1)Nc1cccc2c1C(=O)c1c(NC(=O)CCNCc3cc(F)cc(F)c3)cccc1C2=O`, in experiment [3], the growth at 10 µM came to 87%. Moreover, the growth at 100 µM in experiment [4] worked out at 6%. In addition, the results for the level, % of control in experiment [5], in experiment [8] and in experiment [10] were 98%, 100% and 3%, respectively. In addition, the growth at 1 µM in [7] amounted to 93%.

For `CC(C)CNCC(=O)Nc1cccc2c1C(=O)c1c(NC(=O)CNCC(C)C)cccc1C2=O`, the growth at 10 µM in [3] was 44%. Moreover, in experiment [4], the growth at 100 µM stood at 28%. The figures for the level, % of control in experiment [5], in [8] and in experiment [10] were 110%, 86% and 77%, respectively. Moreover, the growth at 1 µM in [7] was 53%.

On to `COC(=O)[C@@H](NCC(=O)Nc1cccc2c1C(=O)c1c(NC(=O)CN[C@H](C(=O)OC)c3ccccc3)cccc1C2=O)c1ccccc1`, for which the growth at 10 µM in experiment [3] amounted to 59%. In addition, the growth at 100 µM in [4] was determined as 18%. The level, % of control worked out at 97% in experiment [5], 74% in experiment [8] and 42% in experiment [10]. The growth at 1 µM in experiment [7] turned out to be 77%.
